Fam108B inh: Fam108B inhibition, counter-screen for RBBP9 inhibitors; recombinant Fam108B, FP-Rh probe fluorescence polarization; inhibition, % at 9.51 µM; 300,000 tested, 0.33% active;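 active = inhibition above the screen mean inhibition plus 3 SD, computed separately per campaign, cut at about 18% in these data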;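 note: inhibitors lower polarization as less probe binds the enzyme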
LYPLA1 inh: counter-screen for PME1 inhibitors: inhibitors of human LYPLA1; O75608; recombinant LYPLA1, FP-Rh probe fluorescence polarization; inhibition, % at 5.9 µM; 320,000 tested, 0.16% active; AID 2174;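 active = inhibition above the mean of all tested compounds plus 3 SD, set per campaign, cut at about 14% in these data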;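 note: inhibitors block serine hydrolase probe labeling of LYPLA1 so polarization falls; 0% = enzyme with DMSO and 100% = wells lacking LYPLA1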
RBBP9 inh: blocks human serine hydrolase RBBP9; O75884; recombinant RBBP9, FP-Rh probe fluorescence polarization; inhibition, % at 7.94 µM; 220,000 tested, 0.2% active; AID 1515;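 active = inhibition above the campaign mean of all tested compounds plus 3 SD, cut at about 14% in these data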;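 note: plate controls were DMSO wells with RBBP9 for no effect and wells lacking RBBP9 protein for full effect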
Target sequence (O75884 whole entry, looked up): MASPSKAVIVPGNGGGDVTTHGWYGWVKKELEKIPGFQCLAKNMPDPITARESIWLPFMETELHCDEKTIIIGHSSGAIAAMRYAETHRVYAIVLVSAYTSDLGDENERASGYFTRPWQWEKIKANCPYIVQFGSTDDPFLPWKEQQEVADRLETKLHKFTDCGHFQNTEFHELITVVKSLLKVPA
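system = RBBP9 protein | input = RBBP9 at 2.5 µM in dispensed solution, before mixing | measured by = fluorescence polarization (mP), excitation 525 nm, emission 598 nm | incubation = enzyme-compound preincubation 30 min, then probe labeling 45 min, 25 °C | buffer or medium = Tris-NaCl-Pluronic buffer, pH 8.0 | compound = single dose 7.94 µM | also added = FP-Rh probe, 375 nM dispensing solution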
PAD4 inh: inhibitors of human PAD4; 330,000 tested, 0.41% active; Q9UM07; recombinant PAD4, RCA probe fluorescence polarization; inhibition, % at 6.36 µM;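 active = percent inhibition above a cutoff equal to the mean of all tested compounds plus 3 SD, cut at about 15% in these data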;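 note: 0% = PAD4 with RCA probe and DMSO and 100% = probe without PAD4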
PME-1 inh: blocks human protein phosphatase methylesterase 1; Q9Y570; recombinant PME-1, FP-Rh probe fluorescence polarization; inhibition, % at 5.9 µM; 320,000 tested, 0.53% active;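 active = inhibition above the campaign mean of all compounds plus 3 SD, cut at about 26% in these data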;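 note: competitive labeling of PME-1 active site by serine hydrolase directed probe; 0% = PME-1 with DMSO and 100% = wells lacking PME-1 enzyme; inhibitors block probe labeling so polarization falls and inhibition rises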
Target sequence (Q9Y570 whole entry, looked up): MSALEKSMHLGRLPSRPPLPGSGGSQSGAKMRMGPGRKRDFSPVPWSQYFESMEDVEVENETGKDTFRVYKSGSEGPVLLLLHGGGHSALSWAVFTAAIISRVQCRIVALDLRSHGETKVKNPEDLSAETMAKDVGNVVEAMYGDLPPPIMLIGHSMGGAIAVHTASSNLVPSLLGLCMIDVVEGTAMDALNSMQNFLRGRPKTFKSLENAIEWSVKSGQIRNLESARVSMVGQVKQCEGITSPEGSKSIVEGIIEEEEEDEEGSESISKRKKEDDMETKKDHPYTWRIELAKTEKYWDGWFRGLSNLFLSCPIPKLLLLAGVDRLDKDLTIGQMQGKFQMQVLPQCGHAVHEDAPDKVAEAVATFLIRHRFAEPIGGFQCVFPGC
LYPLA2 counter: LYPLA2 (human) inhibition in PME1 counter-screen. recombinant LYPLA2, FP-Rh probe fluorescence polarization. 320,000 tested, 0.38% active. AID 2177. O95372. inhibition, % at 5.9 µM;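 active = inhibition above the screen-wide mean plus 3 SD, limit set per campaign, cut at about 26% in these data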;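 note: 0% = LYPLA2 with DMSO and 100% = wells lacking LYPLA2 enzyme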
LYPLA2 conf: counter-screen for PME1 inhibitors: confirmation of human LYPLA2 inhibitors; shares compounds with LYPLA2 counter; recombinant LYPLA2, FP-Rh probe fluorescence polarization; inhibition, % at 5.9 µM; 1,100 tested, 72% active;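 active = mean inhibition across replicates above the hit cutoff set in the primary screen, cut at about 26% in these data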;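 note: blocked labeling of the enzyme by serine hydrolase FP-Rh probe lowers polarization; 0% = enzyme with DMSO and 100% = wells lacking LYPLA2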
LYPLA2 gel ABPP: inhibitors of human LYPLA2; rhLYPLA2 in mouse brain proteome, gel ABPP FP-Rh; shares compounds with LYPLA2 counter; inhibition, % at 20 µM; AID 652029; 150 tested, 30% active;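 active = inhibition of LYPLA2 enzyme probe labeling above about 50%, limit read from the data; inactive = inhibition below that limit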;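 note: loss of FP-Rh probe labeling of the LYPLA2 gel band measured as band density; 0% = DMSO only control band and 100% = blank gel background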
Starred values were filed as active, the others as inactive; . = no result shown. Only some compounds are listed: those with a hit (about 1.3% of all), similar ones and a draw of the others.

SMILES	Fam108B inh	LYPLA1 inh	RBBP9 inh	PAD4 inh	PME-1 inh	LYPLA2 counter	LYPLA2 conf	others
CCOC(=O)C1CCN(c2nc(C)cc(C)c2C#N)CC1	0	-3	0	3	-1	-2	.
NNc1ccc(Cl)nn1	0	-4	6	-1	-7	-3	.
Cc1cccc(NC(=O)Cn2nnc3sc4c(c3c2=O)CC(C)(C)OC4)c1	-2	-1	-12	-4	-2	39*	48*
O=C(Nc1ccc2c(c1)nc1n2CCN(Cc2ccccc2)C1)c1cccs1	-2	-10	-7	-7	1	-3	.
Cc1ccc(-n2cnn(-c3ccc([N+](=O)[O-])cc3[N+](=O)[O-])c2=O)cc1	5	2	.	-3	-3	55*	56*	LYPLA2 gel ABPP=46
Cc1nc([N+](=O)[O-])cn1CC(=O)Nc1ccc([N+](=O)[O-])cc1	3	0	.	2	1	33*	41*
O=C(NCc1ccc2c(c1)OCO2)C1CCC(CNS(=O)(=O)c2cccc3nsnc23)CC1 (configuration not stated)	1	0	3	-4	6	34*	38*
Cc1nn(-c2ccccc2)c2sc(C(=O)OC3CCOC3=O)cc12 (configuration not stated)	-4	-7	-4	2	-2	36*	43*
COC(=O)C1C(O)=C(C=Nc2ccccc2)C(=O)CC1(C)C (configuration not stated)	-5	-2	4	-2	-6	4	.
CCN(CC)S(=O)(=O)c1ccc(N2CCOCC2)c(NC(=O)CNCCc2ccccc2)c1	0	0	-4	-2	6	53*	58*	LYPLA2 gel ABPP=16
COc1cc(/C=N/NC(=O)/C(=C\c2ccc([N+](=O)[O-])cc2)NC(=O)c2ccccc2)cc(OC)c1O	3	-2	-3	-2	5	39*	42*
COc1ccc(Cc2nc3ccc(C(=O)NC(C)Cc4ncccc4C)cc3o2)cc1OC (configuration not stated)	-3	-3	.	-3	-5	0	.
O=C(CN1CCN(C(=O)CNC(=O)c2ccc(N3CCCC3=O)cc2)CC1)Nc1ccccc1Cl	.	3	.	1	-1	50*	46*
O=C(c1ccc(Cl)nc1)N1CCN(S(=O)(=O)c2ccccc2)CC1	0	-1	1	-2	0	5	.
CCOc1ccccc1N1CCN(C(=O)c2csc(C)c2CC)CC1	0	3	-1	-4	2	9	.
CC(C)(C)c1ccc(C(=O)N2CCC(C(=O)NCc3ccncc3)CC2)cc1	2	-1	9	0	6	34*	41*
CC/C(=N\Nc1ccnc2cc(Cl)ccc12)c1ccc(O)cc1	8	-2	.	-5	25	2	.
COc1ccc(-c2cc(C(=O)N3CCN(c4ccc(F)cc4)CC3)no2)cc1OC	-1	3	.	-3	-5	39*	33*
COc1cc(/C=N/NC(=O)CSc2ccccn2)ccc1OC(C)C	0	-1	-9	-6	0	9	.
CC(C)CCN1CC(=O)N2Cc3[nH]c4ccccc4c3C[C@H]2C1=O	0	2	.	2	1	60*	56*	LYPLA2 gel ABPP=14
CCCCNC(=O)C1Cc2cc(S(=O)(=O)N3CCCC3)ccc2N1C(C)=O (configuration not stated)	2	-2	.	2	-6	-9	.
Cn1c(-c2ccc([N+](=O)[O-])cc2)nc2ccccc21	3	1	-3	-2	1	7	.
CCCN1C2CCCC1CC(NC(=O)c1ccc(OC)cc1)C2 (configuration not stated)	2	-4	.	-3	-2	-3	.
CC(=O)Nc1ccc(NC(=O)c2cc([N+](=O)[O-])cc([N+](=O)[O-])c2)cc1	-1	2	.	-4	8	0	.
Nc1cccc(Oc2ccc([N+](=O)[O-])cc2)c1	-7	3	-8	2	-5	32*	35*
SMILES	Fam108B inh	LYPLA1 inh	RBBP9 inh	PAD4 inh	PME-1 inh	LYPLA2 counter	LYPLA2 conf	others
COc1ccc(-c2oc3c(OC)c(OC)c(OC)c(O)c3c(=O)c2OC)cc1OC	1	-5	2	0	4	2	.
COc1ccc(N2CCN(C(=O)C3CCN(S(=O)(=O)c4ccc(F)cc4)CC3)CC2)cc1	-5	1	-6	-1	42*	42*	45*
Cc1ccccc1SCC(=O)N1CCN(c2ccc(C(F)(F)F)cn2)CC1	-7	-3	-1	8	1	28*	36*
C/C(C=NNC(=O)Cn1nnc(N)n1)=C\c1ccc(C(C)C)cc1	.	.	.	.	.	.	.	LYPLA2 gel ABPP=69*
COc1ccc(NC2=NCC(=O)N2Cc2cccs2)cc1	-2	2	1	0	1	14	.
CC(C)C(NC(=O)c1ccco1)C(=O)OCC(=O)Nc1ccc(C(N)=O)cc1 (configuration not stated)	-3	3	-9	-3	3	-1	.
CC1CCCN(C(=O)c2ccc(OC3CCN(CCc4ccccc4)CC3)cc2)C1 (configuration not stated)	3	1	.	-1	2	41*	33*
CCN(CC)S(=O)(=O)c1ccc(N=NC2=C(O)CC(C)(C)CC2=O)cc1	3	-1	2	1	0	6	.
CCNC(=S)N1CCN(c2ccc([N+](=O)[O-])cc2)CC1	-1	2	5	-1	5	10	.
O=C(c1cccc(Br)c1)N1CCN(c2cnn(-c3ccccc3)c(=O)c2Cl)CC1	2	6	-8	-3	4	28*	15
Cc1ccc(OCC(=O)OCC(=O)c2ccccc2)cc1C	1	2	.	-1	4	29*	2
O=C(Nc1ncccc1O)c1cccc(S(=O)(=O)N2CCc3ccccc32)c1	4	-1	-10	1	-2	27*	-5
CCOc1ccccc1N(C)C(=O)c1ccc2c(=O)n3c(nc2c1)CCCCC3	0	-2	.	0	-2	2	.
O=C(O)COc1ccccc1/C=N/NC(=O)CSc1nc2ccccc2n1Cc1ccccc1Cl	3	-5	-2	4	-3	-7	.
